Test results from ChEMBL document CHEMBL5523688, “Selective targeting of human TET1 by cyclic peptide inhibitors: Insights from biochemical profiling” (Bioorg Med Chem, 2024).

Tests used:
[1] = target: T1, Methylcytosine dioxygenase TET1 (Homo sapiens, UniProt Q8NFU7); test: (§1) Inhibition of N-terminal 3xFlag-tagged recombinant human TET1 catalytic domain (E1418 to V2136 residues) expressed in baculovirus infected Sf9 cells using 5-methylcytosine as substrate preincubated for 10 mins followed by substrate and DNA-cofactor addition measured after 30 mins by Alphascreen assay; conditions: read-out: pIC50 (converted)
T1 sequence (Q8NFU7 whole entry, the tested form may be a part): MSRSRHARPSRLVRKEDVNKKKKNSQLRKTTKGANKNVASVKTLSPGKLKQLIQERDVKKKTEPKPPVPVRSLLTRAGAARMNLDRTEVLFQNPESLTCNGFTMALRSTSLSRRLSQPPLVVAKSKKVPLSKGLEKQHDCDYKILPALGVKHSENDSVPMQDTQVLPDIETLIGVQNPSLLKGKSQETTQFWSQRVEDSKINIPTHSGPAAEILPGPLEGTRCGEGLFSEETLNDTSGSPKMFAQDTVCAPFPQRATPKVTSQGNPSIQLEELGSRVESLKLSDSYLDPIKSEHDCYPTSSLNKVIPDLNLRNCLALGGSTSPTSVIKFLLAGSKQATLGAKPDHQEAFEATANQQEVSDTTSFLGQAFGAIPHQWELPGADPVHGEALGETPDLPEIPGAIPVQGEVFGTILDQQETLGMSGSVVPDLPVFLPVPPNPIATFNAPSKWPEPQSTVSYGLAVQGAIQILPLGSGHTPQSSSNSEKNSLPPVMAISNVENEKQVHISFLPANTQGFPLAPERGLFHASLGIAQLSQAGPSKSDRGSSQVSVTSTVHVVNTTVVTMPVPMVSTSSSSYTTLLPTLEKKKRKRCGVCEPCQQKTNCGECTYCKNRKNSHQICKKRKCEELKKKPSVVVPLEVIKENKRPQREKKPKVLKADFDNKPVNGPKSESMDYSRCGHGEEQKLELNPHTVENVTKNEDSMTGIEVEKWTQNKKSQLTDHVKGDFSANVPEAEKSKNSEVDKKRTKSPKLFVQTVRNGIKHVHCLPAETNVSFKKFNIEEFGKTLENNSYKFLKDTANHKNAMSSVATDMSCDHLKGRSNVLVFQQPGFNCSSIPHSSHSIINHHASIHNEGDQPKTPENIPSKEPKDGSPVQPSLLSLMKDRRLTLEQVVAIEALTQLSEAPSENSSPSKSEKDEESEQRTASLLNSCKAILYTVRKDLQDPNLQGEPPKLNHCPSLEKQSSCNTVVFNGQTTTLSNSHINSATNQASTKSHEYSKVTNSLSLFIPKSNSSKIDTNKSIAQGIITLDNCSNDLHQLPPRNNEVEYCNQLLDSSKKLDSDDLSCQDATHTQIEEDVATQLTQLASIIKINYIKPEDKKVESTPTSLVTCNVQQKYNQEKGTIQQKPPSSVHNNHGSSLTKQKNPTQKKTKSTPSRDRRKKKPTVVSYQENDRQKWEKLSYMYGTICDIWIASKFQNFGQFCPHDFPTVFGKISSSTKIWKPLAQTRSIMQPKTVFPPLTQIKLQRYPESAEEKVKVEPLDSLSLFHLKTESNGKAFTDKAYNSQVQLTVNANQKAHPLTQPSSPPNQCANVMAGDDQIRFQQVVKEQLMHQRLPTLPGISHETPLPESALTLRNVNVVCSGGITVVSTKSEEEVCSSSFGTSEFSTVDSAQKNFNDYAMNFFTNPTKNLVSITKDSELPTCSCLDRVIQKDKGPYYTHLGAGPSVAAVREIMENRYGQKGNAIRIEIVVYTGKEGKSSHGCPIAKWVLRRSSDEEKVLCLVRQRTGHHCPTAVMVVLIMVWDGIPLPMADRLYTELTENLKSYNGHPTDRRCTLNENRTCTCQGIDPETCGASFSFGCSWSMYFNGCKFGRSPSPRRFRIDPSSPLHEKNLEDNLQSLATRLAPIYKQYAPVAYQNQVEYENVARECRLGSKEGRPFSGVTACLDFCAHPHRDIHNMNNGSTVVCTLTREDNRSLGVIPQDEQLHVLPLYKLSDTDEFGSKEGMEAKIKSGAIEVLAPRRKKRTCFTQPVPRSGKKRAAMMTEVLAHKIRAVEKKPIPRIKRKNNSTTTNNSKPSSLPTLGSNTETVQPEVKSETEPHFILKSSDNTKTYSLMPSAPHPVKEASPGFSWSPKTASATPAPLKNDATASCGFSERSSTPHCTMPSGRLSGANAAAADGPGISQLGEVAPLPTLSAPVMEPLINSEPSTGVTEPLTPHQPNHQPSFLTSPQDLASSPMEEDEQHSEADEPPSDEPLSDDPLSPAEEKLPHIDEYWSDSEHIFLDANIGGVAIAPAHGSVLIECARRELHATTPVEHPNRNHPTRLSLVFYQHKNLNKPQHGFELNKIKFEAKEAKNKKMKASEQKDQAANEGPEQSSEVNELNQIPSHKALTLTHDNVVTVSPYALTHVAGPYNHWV
How it was run: (§2)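 TET1 catalytic domain (E1418–V2136, Sf9 baculovirus) at 2 nM was preincubated 10 min with inhibitor (1% DMSO) in HEPES 50 mM pH 7.3, 150 mM NaCl, 0.1% BSA, 0.01% Tween-20. Reaction was started with ascorbate 200 µM, Fe(II) 20 µM, 2OG 20 µM and 5mC ssDNA 10 nM, run 30 min, then EDTA-quenched. Anti-5hmC antibody with AlphaScreen beads, 45–60 min, luminescence read. Three independent replicates.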

[2] = target: T2, Methylcytosine dioxygenase TET2 (Homo sapiens, UniProt Q6N021); test: (§3) Inhibition of N-terminal His-tagged recombinant human TET2 catalytic domain LCIdel mutant (D1129 to G1936 residues with Y1481 to N1843 replaced by 3 x GGGGS linker) expressed in Escherichia coli BL21 (DE3) using 5-methylcytosine as substrate preincubated for 10 mins followed by substrate and DNA-cofactor addition measured after 10 mins by Alphascreen assay
[3] = target: T3, Methylcytosine dioxygenase TET3 (Homo sapiens, UniProt O43151); test: (§4) Inhibition of recombinant human TET3 catalytic domain (E824 to I1795 residues) expressed in baculovirus infected Sf9 cells using 5-methylcytosine as substrate preincubated for 10 mins followed by substrate and DNA-cofactor addition measured after 10 mins by Alphascreen assay; conditions: read-out: pIC50 (converted)
T3 sequence (O43151 whole entry, the tested form may be a part): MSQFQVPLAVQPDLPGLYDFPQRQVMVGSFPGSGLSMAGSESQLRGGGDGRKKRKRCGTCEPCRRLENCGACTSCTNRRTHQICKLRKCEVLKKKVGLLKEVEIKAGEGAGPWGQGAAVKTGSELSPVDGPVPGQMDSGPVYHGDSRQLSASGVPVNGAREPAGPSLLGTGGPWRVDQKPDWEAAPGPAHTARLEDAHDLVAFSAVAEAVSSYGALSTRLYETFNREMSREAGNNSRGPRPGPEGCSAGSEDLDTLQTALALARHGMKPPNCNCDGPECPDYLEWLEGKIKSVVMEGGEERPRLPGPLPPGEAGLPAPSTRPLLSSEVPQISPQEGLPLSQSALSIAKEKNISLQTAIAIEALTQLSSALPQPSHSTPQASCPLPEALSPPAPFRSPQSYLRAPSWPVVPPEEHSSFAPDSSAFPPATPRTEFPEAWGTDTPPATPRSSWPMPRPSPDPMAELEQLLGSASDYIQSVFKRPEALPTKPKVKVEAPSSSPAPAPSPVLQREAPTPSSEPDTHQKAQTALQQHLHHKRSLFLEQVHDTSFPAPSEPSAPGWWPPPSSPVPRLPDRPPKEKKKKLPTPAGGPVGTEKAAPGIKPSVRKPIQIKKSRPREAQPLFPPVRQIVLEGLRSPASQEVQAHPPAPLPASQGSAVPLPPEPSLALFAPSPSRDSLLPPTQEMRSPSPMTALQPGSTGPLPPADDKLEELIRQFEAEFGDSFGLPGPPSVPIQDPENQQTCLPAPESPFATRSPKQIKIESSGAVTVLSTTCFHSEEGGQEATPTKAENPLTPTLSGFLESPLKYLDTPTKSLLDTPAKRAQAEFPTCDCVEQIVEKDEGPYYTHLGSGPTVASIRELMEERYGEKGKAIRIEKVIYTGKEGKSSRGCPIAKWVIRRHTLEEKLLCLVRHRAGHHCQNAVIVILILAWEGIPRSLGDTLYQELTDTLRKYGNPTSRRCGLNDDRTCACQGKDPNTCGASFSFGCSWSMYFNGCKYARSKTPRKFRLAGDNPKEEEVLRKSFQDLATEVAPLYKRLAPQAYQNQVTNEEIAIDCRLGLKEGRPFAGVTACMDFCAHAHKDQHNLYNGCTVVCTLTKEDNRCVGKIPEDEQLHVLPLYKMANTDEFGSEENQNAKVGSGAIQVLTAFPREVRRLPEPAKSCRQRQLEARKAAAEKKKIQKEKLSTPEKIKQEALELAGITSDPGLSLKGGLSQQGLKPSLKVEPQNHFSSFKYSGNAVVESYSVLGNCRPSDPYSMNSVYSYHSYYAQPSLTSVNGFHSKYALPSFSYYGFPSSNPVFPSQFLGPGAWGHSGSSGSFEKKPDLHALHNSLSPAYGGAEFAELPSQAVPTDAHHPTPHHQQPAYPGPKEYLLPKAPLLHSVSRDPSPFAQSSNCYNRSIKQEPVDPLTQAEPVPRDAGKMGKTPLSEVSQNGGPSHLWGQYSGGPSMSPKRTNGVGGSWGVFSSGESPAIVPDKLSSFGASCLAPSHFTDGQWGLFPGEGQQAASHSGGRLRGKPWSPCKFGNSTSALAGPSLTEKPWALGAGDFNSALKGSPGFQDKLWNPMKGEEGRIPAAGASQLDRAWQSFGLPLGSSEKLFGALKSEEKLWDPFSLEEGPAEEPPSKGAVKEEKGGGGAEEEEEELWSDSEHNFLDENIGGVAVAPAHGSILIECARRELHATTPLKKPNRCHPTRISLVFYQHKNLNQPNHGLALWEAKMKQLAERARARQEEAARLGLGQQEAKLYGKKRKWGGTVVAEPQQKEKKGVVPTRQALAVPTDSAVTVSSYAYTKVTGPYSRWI

[4] = target: T3, Methylcytosine dioxygenase TET3; test: as §4, with “as substrate assessed as change in pIC50 preincubated for” for “as substrate preincubated for”; conditions: time 20.0 min
[5] = target: T1, Methylcytosine dioxygenase TET1; test: as §1, with “as substrate assessed as change in pIC50 preincubated for” for “as substrate preincubated for”; conditions: time 40.0 min; how it was run: as §2
[6] = tested on: Methylcytosine dioxygenase TET2 (Homo sapiens), Q6N021 [UNDEFINED MUTATION]; conditions: time 20.0 min
[7] = target: T2, Methylcytosine dioxygenase TET2; test: as §3, with “after 12” for “after 10”, “by SPE-MS analysis” for “by Alphascreen assay”
[8] = target: Methylcytosine dioxygenase TET1 (Mus musculus, UniProt Q3URK3); test: Inhibition of recombinant mouse TET1 catalytic domain (E1367 to V2039 residues) expressed in baculovirus expression system using 5-methylcytosine as substrate preincubated for 10 mins followed by substrate and DNA-cofactor addition measured after 9 mins by Alphascreen assay
How it was run: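 Murine Tet1 catalytic domain (E1367–V2039, High Five baculovirus) at 2 nM was preincubated 10 min with inhibitor (1% DMSO) in HEPES 50 mM pH 7.3, NaCl 150 mM, BSA 0.1%, Tween-20 0.01%. Ascorbate 200 µM, Fe(II) 20 µM, 2OG 20 µM and 5mC ssDNA 10 nM were added; reaction ran 9 min, then EDTA-quenched. AlphaScreen anti-5hmC detection by luminescence.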

Compound	IC50 [1] [µM]	pIC50 [2]	IC50 [3] [µM]	deltapIC50 [4]	deltapIC50 [5]	deltapIC50 [6]	pIC50 [7]	IC50 [8] [µM]
CC[C@H](C)[C@@H]1NC(=O)[C@H](CC(C)C)NC(=O)[C@@H](Cc2ccc(O)cc2)NC(=O)CSC[C@@H](C(N)=O)NC(=O)[C@H](CO)NC(=O)[C@H](Cc2c[nH]cn2)NC(=O)[C@H](CCC(=O)O)NC(=O)[C@H](C)NC(=O)[C@H](Cc2c[nH]c3ccccc23)NC(=O)[C@H]([C@@H](C)O)NC(=O)[C@H](Cc2ccc(O)cc2)NC(=O)[C@H](Cc2ccc(O)cc2)NC(=O)[C@H](C)NC(=O)[C@H](Cc2ccc(O)cc2)NC1=O	13.8	< 4	15.1	-0.46	-1.63	< -0.7		
CC(C)C[C@@H]1NC(=O)[C@@H](Cc2ccc(O)cc2)NC(=O)CSC[C@@H](C(N)=O)NC(=O)[C@H](CO)NC(=O)[C@H](Cc2c[nH]cn2)NC(=O)[C@H](CCC(=O)O)NC(=O)[C@H](Cc2c[nH]c3ccccc23)NC(=O)[C@H](Cc2c[nH]c3ccccc23)NC(=O)[C@H]([C@@H](C)O)NC(=O)[C@H](Cc2ccc(O)cc2)NC(=O)[C@H](Cc2ccc(O)cc2)NC(=O)[C@H](C)NC(=O)[C@H](Cc2ccc(O)cc2)NC(=O)[C@H](C)NC1=O	1.23	4.41	13.8	-0.42	-0.57	-0.29		
CC[C@H](C)[C@@H]1NC(=O)[C@H](CC(C)C)NC(=O)[C@@H](Cc2ccc(O)cc2)NC(=O)CSC[C@@H](C(N)=O)NC(=O)[C@H](CO)NC(=O)[C@H](Cc2c[nH]cn2)NC(=O)[C@H](CCC(=O)O)NC(=O)[C@H](Cc2c[nH]c3ccccc23)NC(=O)[C@H](Cc2c[nH]c3ccccc23)NC(=O)[C@H]([C@@H](C)O)NC(=O)[C@H](C)NC(=O)[C@H](Cc2ccc(O)cc2)NC(=O)[C@H](C)NC(=O)[C@H](Cc2ccc(O)cc2)NC1=O	9.55	4.3	15.5	-0.46	-1.46	-0.4		
CC[C@H](C)[C@@H]1NC(=O)[C@H](CC(C)C)NC(=O)[C@@H](Cc2ccc(O)cc2)NC(=O)CSC[C@@H](C(N)=O)NC(=O)[C@H](CO)NC(=O)[C@H](Cc2c[nH]cn2)NC(=O)[C@H](CCC(=O)O)NC(=O)[C@H](Cc2c[nH]c3ccccc23)NC(=O)[C@H](Cc2c[nH]c3ccccc23)NC(=O)[C@H]([C@@H](C)O)NC(=O)[C@H](Cc2ccc(O)cc2)NC(=O)[C@H](C)NC(=O)[C@H](C)NC(=O)[C@H](Cc2ccc(O)cc2)NC1=O	1.1	4.63	16.2	-0.48	-0.52	-0.07		
CC[C@H](C)[C@@H]1NC(=O)[C@H](CC(C)C)NC(=O)[C@@H](Cc2ccc(O)cc2)NC(=O)CSC[C@@H](C(N)=O)NC(=O)[C@H](CO)NC(=O)[C@H](Cc2c[nH]cn2)NC(=O)[C@H](CCC(=O)O)NC(=O)[C@H](Cc2c[nH]c3ccccc23)NC(=O)[C@H](Cc2c[nH]c3ccccc23)NC(=O)[C@H]([C@@H](C)O)NC(=O)[C@H](Cc2ccc(O)cc2)NC(=O)[C@H](Cc2ccc(O)cc2)NC(=O)[C@H](C)NC(=O)[C@H](C)NC1=O	10.7	4.22	15.8	-0.47	-1.51	-0.48		
CC[C@H](C)[C@@H]1NC(=O)[C@H](C)NC(=O)[C@@H](Cc2ccc(O)cc2)NC(=O)CSC[C@@H](C(N)=O)NC(=O)[C@H](CO)NC(=O)[C@H](Cc2c[nH]cn2)NC(=O)[C@H](CCC(=O)O)NC(=O)[C@H](Cc2c[nH]c3ccccc23)NC(=O)[C@H](Cc2c[nH]c3ccccc23)NC(=O)[C@H]([C@@H](C)O)NC(=O)[C@H](Cc2ccc(O)cc2)NC(=O)[C@H](Cc2ccc(O)cc2)NC(=O)[C@H](C)NC(=O)[C@H](Cc2ccc(O)cc2)NC1=O	3.09	4.38	11	-0.32	-0.97	-0.31		
CC[C@H](C)[C@@H]1NC(=O)[C@H](CC(C)C)NC(=O)[C@@H](Cc2ccc(O)cc2)NC(=O)CSC[C@@H](C(N)=O)NC(=O)[C@H](CO)NC(=O)[C@H](Cc2c[nH]cn2)NC(=O)[C@H](CCC(=O)O)NC(=O)[C@H](Cc2c[nH]c3ccccc23)NC(=O)[C@H](Cc2c[nH]c3ccccc23)NC(=O)[C@H](C)NC(=O)[C@H](Cc2ccc(O)cc2)NC(=O)[C@H](Cc2ccc(O)cc2)NC(=O)[C@H](C)NC(=O)[C@H](Cc2ccc(O)cc2)NC1=O	2.88	4.65	5.25	0	-0.94	-0.05		
CC[C@H](C)[C@@H]1NC(=O)[C@H](CC(C)C)NC(=O)[C@@H](Cc2ccc(O)cc2)NC(=O)CSC[C@@H](C(N)=O)NC(=O)[C@H](C)NC(=O)[C@H](Cc2c[nH]cn2)NC(=O)[C@H](CCC(=O)O)NC(=O)[C@H](Cc2c[nH]c3ccccc23)NC(=O)[C@H](Cc2c[nH]c3ccccc23)NC(=O)[C@H]([C@@H](C)O)NC(=O)[C@H](Cc2ccc(O)cc2)NC(=O)[C@H](Cc2ccc(O)cc2)NC(=O)[C@H](C)NC(=O)[C@H](Cc2ccc(O)cc2)NC1=O	0.417	4.68	6.31	-0.08	-0.1	-0.02		
CC[C@H](C)[C@@H]1NC(=O)[C@H](CC(C)C)NC(=O)[C@@H](Cc2ccc(O)cc2)NC(=O)CSC[C@@H](C(N)=O)NC(=O)[C@H](CO)NC(=O)[C@H](Cc2c[nH]cn2)NC(=O)[C@H](C)NC(=O)[C@H](Cc2c[nH]c3ccccc23)NC(=O)[C@H](Cc2c[nH]c3ccccc23)NC(=O)[C@H]([C@@H](C)O)NC(=O)[C@H](Cc2ccc(O)cc2)NC(=O)[C@H](Cc2ccc(O)cc2)NC(=O)[C@H](C)NC(=O)[C@H](Cc2ccc(O)cc2)NC1=O	1.74	4.14	> 100	< -1.28	-0.72	-0.55		
CC[C@H](C)[C@@H]1NC(=O)[C@H](CC(C)C)NC(=O)[C@@H](Cc2ccc(O)cc2)NC(=O)CSC[C@@H](C(N)=O)NC(=O)[C@H](CO)NC(=O)[C@H](Cc2c[nH]cn2)NC(=O)[C@H](CCC(=O)O)NC(=O)[C@H](Cc2c[nH]c3ccccc23)NC(=O)[C@H](C)NC(=O)[C@H]([C@@H](C)O)NC(=O)[C@H](Cc2ccc(O)cc2)NC(=O)[C@H](Cc2ccc(O)cc2)NC(=O)[C@H](C)NC(=O)[C@H](Cc2ccc(O)cc2)NC1=O	6.92	4.34	20.4	-0.59	-1.32	-0.36		
CC[C@H](C)[C@@H]1NC(=O)[C@H](CC(C)C)NC(=O)[C@@H](Cc2ccc(O)cc2)NC(=O)CSC[C@@H](C(N)=O)NC(=O)[C@H](CO)NC(=O)[C@H](C)NC(=O)[C@H](CCC(=O)O)NC(=O)[C@H](Cc2c[nH]c3ccccc23)NC(=O)[C@H](Cc2c[nH]c3ccccc23)NC(=O)[C@H]([C@@H](C)O)NC(=O)[C@H](Cc2ccc(O)cc2)NC(=O)[C@H](Cc2ccc(O)cc2)NC(=O)[C@H](C)NC(=O)[C@H](Cc2ccc(O)cc2)NC1=O	0.195	4.93	3.09	0.24	0.23	0.23		
CC[C@H](C)[C@@H]1NC(=O)[C@@H](Cc2ccc(O)cc2)NC(=O)CSC[C@@H](C(N)=O)NC(=O)[C@H](CCCNC(=N)N)NC(=O)[C@H](Cc2c[nH]c3ccccc23)NC(=O)[C@H](Cc2c[nH]c3ccccc23)NC(=O)[C@H]([C@@H](C)O)NC(=O)[C@H](Cc2ccc(O)cc2)NC(=O)[C@H](Cc2ccc(O)cc2)NC(=O)[C@H](CCCNC(=N)N)NC(=O)[C@H](Cc2ccc(O)cc2)NC(=O)[C@H](C(C)C)NC1=O	0.269	5.66	1.38			-0.19	5.47	1.78
CC[C@H](C)[C@@H]1NC(=O)[C@H](Cc2ccccc2)NC(=O)[C@H](Cc2ccc(O)cc2)NC(=O)[C@H](CC(C)C)NC(=O)[C@H](CCCNC(=N)N)NC(=O)[C@H](C)NC(=O)[C@H](Cc2c[nH]c3ccccc23)NC(=O)[C@H](Cc2c[nH]c3ccccc23)NC(=O)[C@@H]2CCCN2C(=O)[C@H](C(C)C)NC(=O)[C@H](Cc2ccc(O)cc2)NC(=O)[C@@H](Cc2ccccc2)NC(=O)[C@H](CCCCN)NC(=O)[C@@H](Cc2ccc(O)cc2)NC(=O)CSC[C@H](C(N)=O)NC(=O)CNC1=O	0.24	5.95	1.02			-0.43	5.52	1.1
